What was measured:
Rattus norvegicus [1] = test: Effect of pretreatment with (+)-McN5652 with a dose of 2 mg/kg (i.v.) on specific binding of [18F]ACF in rat brain hypothalamus; format: ADME, organism-based; set-up: dose 2 mg/kg, route intravenous; settings: in vivo, iv
Method in brief: (§1)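 Rats pretreated iv with drug (2 mg/kg) or saline 5 min before iv [18F]ACF (50 μCi). Sacrificed 1 h after tracer. Brain regions were dissected, weighed and counted, and % dose/g was calculated against a diluted initial dose. Drug-treated rats were compared with saline controls by ANOVA/Dunnett's test (p<0.05). Three rats per point, average ± SD.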

Rattus norvegicus [2] = test: Effect of pretreatment with (+)-McN5652 with a dose of 2 mg/kg (i.v.) on specific binding of [18F]ACF in rat brain remainder; dose/g; format: ADME, organism-based; set-up: dose 2 mg/kg, route intravenous; settings: in vivo, iv; method in brief: as §1
Rattus norvegicus [3] = test: Effect of pretreatment with methylphenidate with a dose of 2 mg/kg (i.v.) on specific binding of [18F]ACF in rat brain hypothalamus; format: ADME, organism-based; set-up: dose 2 mg/kg, route intravenous; settings: in vivo, iv; method in brief: as §1
[4] = Effect of pretreatment with nisoxatine with a dose of 2 mg/kg (i.v.) on specific binding of [18F]ACF in rat brain cerebellum; format: functional, organism-based; set-up: dose 2 mg/kg; method in brief: as §1
Rattus norvegicus [5] = species on record: Rattus norvegicus; test: Organ distribution of [18F]-ACF radiolabeled compound in rat heart after 30 min; format: ADME, organism-based; settings: in vivo, 0.5 h
Method in brief: (§2)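 Under ether anesthesia, 30 μCi no-carrier-added tracer in 0.2 mL saline injected into the femoral vein. Rats killed by cardiac excision at the stated time. Organs were removed, weighed and counted; % dose/organ was calculated against counts of a 1% initial-dose standard. Three rats per time, average ± SD.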

Rattus norvegicus [6] = test: Effect of pretreatment with (+)-McN5652 with a dose of 2 mg/kg (i.v.) on specific binding of [18F]ACF in rat brain cerebellum; format: ADME, organism-based; set-up: dose 2 mg/kg, route intravenous; settings: in vivo, iv; method in brief: as §1
Rattus norvegicus [7] = species on record: Rattus norvegicus; test: Organ distribution of [18F]ACF radiolabeled compound in rat kidney after 2 min; format: ADME, organism-based; settings: in vivo
Method in brief: (§3)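 Rats, three per time point, under ether anesthesia; 30 μCi tracer in 0.2 mL saline injected into femoral vein. Sacrificed by cardiac excision under ether at 2, 30, 60, 120 or 240 min. Organs removed, weighed and counted; % dose/organ calculated against counts of 1% of initial dose counted at the same time. Average of three rats ± SD.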

Rattus norvegicus [8] = species on record: Rattus norvegicus; test: Regional brain distribution of [18F]ACF radiolabeled compound in rat striatum after 30 min; format: ADME, organism-based; settings: in vivo, 0.5 h
Method in brief: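 Rats, three per group, under ether anaesthesia, given 30 μCi no-carrier-added tracer in 0.2 mL saline into the femoral vein. They were killed at the stated time by cardiac excision under ether. Striatum and other brain regions were dissected, weighed and counted. %dose/g was calculated against counts of 1% of the injected dose, as mean ± SD of three rats.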

Rattus norvegicus [9] = species on record: Rattus norvegicus; test: Regional brain distribution of [18F]-ACF radiolabeled compound in rat hypothalamus after 2 min; format: ADME, organism-based; settings: in vivo
Method in brief: (§4)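 Rats (three per group) under ether anesthesia got 30 μCi tracer in 0.2 mL saline into the femoral vein and were killed by cardiac excision at the stated time. Cortex, striatum, hippocampus, cerebellum, hypothalamus and the rest of brain were dissected, weighed and gamma counted. %dose/g was taken against counts of a diluted initial dose. Regional ratios are each region's %dose/g over cerebellum's. Mean ± SD.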

Rattus norvegicus [10] = species on record: Rattus norvegicus; test: Regional brain distribution of [18F]ACF radiolabeled compound in rat hypothalamus after 30 min; format: ADME, organism-based; settings: in vivo, 0.5 h; method in brief: as §4
Rattus norvegicus [11] = species on record: Rattus norvegicus; test: Regional brain distribution of [18F]ACF radiolabeled compound in rat hypothalamus after 60 min; format: ADME, organism-based; settings: in vivo, 1 h; method in brief: as §4
Rattus norvegicus [12] = species on record: Rattus norvegicus; test: Regional brain distribution of [18F]ACF radiolabeled compound in rat remainder (rest of brain) after 120 min; format: ADME, organism-based; settings: in vivo, 2 h; method in brief: as §4
Rattus norvegicus [13] = species on record: Rattus norvegicus; test: Organ distribution of [18F]ACF radiolabeled compound in rat liver after 240 min; format: ADME, organism-based; settings: in vivo, 4 h; method in brief: as §3
Rattus norvegicus [14] = species on record: Rattus norvegicus; test: Organ distribution of [18F]-ACF radiolabeled compound in rat lung after 240 min; format: ADME, organism-based; settings: in vivo, 4 h; method in brief: as §2
Rattus norvegicus [15] = species on record: Rattus norvegicus; test: Organ distribution of [18F]-ACF radiolabeled compound in rat lung after 60 min; format: ADME, organism-based; settings: in vivo, 1 h; method in brief: as §2
Rattus norvegicus [16] = species on record: Rattus norvegicus; test: Organ distribution of [18F]-ACF radiolabeled compound in rat muscle after 120 min; format: ADME, organism-based, Muscle tissue; settings: in vivo, 2 h; method in brief: as §2
Rattus norvegicus [17] = species on record: Rattus norvegicus; test: Organ distribution of [18F]-ACF radiolabeled compound in rat spleen after 120 min; format: ADME, organism-based; settings: in vivo, 2 h; method in brief: as §2
Rattus norvegicus [18] = species on record: Rattus norvegicus; test: Organ distribution of [18F]ACF radiolabeled compound in rat bone after 120 min; format: ADME, organism-based, Bone element; settings: in vivo, 2 h; method in brief: as §3
Rattus norvegicus [19] = species on record: Rattus norvegicus; test: Regional brain distribution of [18F]ACF radiolabeled compound in rat hippocampus after 240 min; format: ADME, organism-based; settings: in vivo, 4 h; method in brief: as §4
Rattus norvegicus [20] = species on record: Rattus norvegicus; test: Organ distribution of [18F]ACF radiolabeled compound in rat brain after 2 min; format: ADME, organism-based; settings: in vivo; method in brief: as §3
Rattus norvegicus [21] = species on record: Rattus norvegicus; test: Organ distribution of [18F]ACF radiolabeled compound in rat heart after 120 min; format: ADME, organism-based; settings: in vivo, 2 h; method in brief: as §3
Rattus norvegicus [22] = species on record: Rattus norvegicus; test: Ratio of regional brain distribution of [18F]-ACF radiolabeled compound in rat cerebellum to that of cerebellum after 60 min; format: ADME, organism-based; settings: in vivo, 1 h
Method in brief: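 Rats, three per time point, given 30 μCi tracer in 0.2 mL saline into femoral vein under ether anesthesia; killed at 2, 30, 60, 120 or 240 min. Cortex, striatum, hippocampus, cerebellum, hypothalamus and rest of brain dissected, weighed, counted; % dose/g against diluted initial dose, then each region divided by cerebellum. Average of three rats ± SD.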

Rattus norvegicus [23] = test: Ratio of effect of pretreatment with nisoxatine with a dose of 2 mg/kg (i.v.) on specific binding of [18F]ACF in rat brain cortex to that of cerebellum; format: ADME, organism-based; set-up: dose 2 mg/kg, route intravenous; settings: in vivo, iv
Method in brief: (§5)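 Rats (three per point) pretreated iv with competing drug at 2 mg/kg or saline (control) 5 min before iv [18F]ACF (50 μCi). At 1 h post tracer, brain regions (cortex, striatum, hippocampus, cerebellum, hypothalamus, remainder) dissected, weighed, counted as % dose/g and expressed as ratio to cerebellum. Average ± SD; ANOVA with Dunnett's test vs saline controls, p < 0.05.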

Rattus norvegicus [24] = species on record: Rattus norvegicus; test: Ratio of regional brain distribution of [18F]-ACF radiolabeled compound in rat remainder to that of cerebellum after 240 min; format: ADME, organism-based; settings: in vivo, 4 h; method in brief: as §4
Rattus norvegicus [25] = species on record: Rattus norvegicus; test: Ratio of regional brain distribution of [18F]ACF radiolabeled compound in rat remainder to that of cerebellum after 60 min; format: ADME, organism-based; settings: in vivo, 1 h; method in brief: as §4
Rattus norvegicus [26] = species on record: Rattus norvegicus; test: Ratio of regional brain distribution of [18F]ACF radiolabeled compound in rat hypothalamus to that of cerebellum after 120 min; format: ADME, organism-based; settings: in vivo, 2 h; method in brief: as §4
Rattus norvegicus [27] = test: Ratio of effect of pretreatment with (+)-McN5652 with a dose of 2 mg/kg (i.v.) on specific binding of [18F]ACF in rat brain cerebellum to that of cerebellum; format: ADME, organism-based; set-up: dose 2 mg/kg, route intravenous; settings: in vivo, iv; method in brief: as §5
Rattus norvegicus [28] = test: Ratio of effect of pretreatment with (+)-McN5652 with a dose of 2 mg/kg (i.v.) on specific binding of [18F]ACF in rat brain cortex to that of cerebellum; format: ADME, organism-based; set-up: dose 2 mg/kg, route intravenous; settings: in vivo, iv; method in brief: as §5
Rattus norvegicus [29] = test: Ratio of effect of pretreatment with (+)-McN5652 with a dose of 2 mg/kg (i.v.) on specific binding of [18F]ACF in rat brain hypothalamus to that of cerebellum; format: ADME, organism-based; set-up: dose 2 mg/kg, route intravenous; settings: in vivo, iv; method in brief: as §5
Rattus norvegicus [30] = test: Ratio of effect of pretreatment with (+)-McN5652 with a dose of 2 mg/kg (i.v.) on specific binding of [18F]ACF in rat brain remainder to that of cerebellum; format: ADME, organism-based; set-up: dose 2 mg/kg, route intravenous; settings: in vivo, iv; method in brief: as §5
Rattus norvegicus [31] = test: Ratio of effect of pretreatment with methylphenidate with a dose of 2 mg/kg (i.v.) on specific binding of [18F]ACF in rat brain cortex to that of cerebellum; format: ADME, organism-based; set-up: dose 2 mg/kg, route intravenous; settings: in vivo, iv; method in brief: as §5
Rattus norvegicus [32] = species on record: Rattus norvegicus; test: Ratio of regional brain distribution of [18F]-ACF radiolabeled compound in rat hypothalamus to that of cerebellum after 2 min; format: ADME, organism-based; settings: in vivo; method in brief: as §4
Rattus norvegicus [33] = species on record: Rattus norvegicus; test: Regional brain distribution of [18F]ACF radiolabeled compound in rat cerebellum after 120 min; format: ADME, organism-based; settings: in vivo, 2 h; method in brief: as §4

- Dose/g (Rattus norvegicus [1]): 0.24%
- Dose/g (Rattus norvegicus [2]): 0.23%
- Dose/g (Rattus norvegicus [3]): 0.52%
- Dose/g (Rattus norvegicus [5]): 0.18 % dose/organ
- Dose/g (Rattus norvegicus [6]): 0.17%
- Dose/g (Rattus norvegicus [7]): 6.97 % dose/organ
- Dose/g (Rattus norvegicus [8]): 0.76%
- Dose/g (Rattus norvegicus [9]): 1.76%
- Dose/g (Rattus norvegicus [10]): 0.85%
- Dose/g (Rattus norvegicus [11]): 0.54%
- Dose/g (Rattus norvegicus [12]): 0.12%
- Dose/g (Rattus norvegicus [13]): 3.55 % dose/organ
- Dose/g (Rattus norvegicus [14]): 0.15 % dose/organ
- Dose/g (Rattus norvegicus [15]): 0.73 % dose/organ
- Dose/g (Rattus norvegicus [16]): 4.02 % dose/organ
- Dose/g (Rattus norvegicus [17]): 0.06 % dose/organ
- Dose/g (Rattus norvegicus [18]): 0.28 % dose/organ
- Dose/g (Rattus norvegicus [19]): 0.04%
- Dose/g (Rattus norvegicus [20]): 3.27 % dose/organ
- Dose/g (Rattus norvegicus [21]): 0.06 % dose/organ
- Ratio (Rattus norvegicus [22]): 1
- Ratio (Rattus norvegicus [23]): 1.94
- Ratio (Rattus norvegicus [24]): 1.58
- Ratio (Rattus norvegicus [25]): 2.56
- Ratio (Rattus norvegicus [26]): 3.23
- Ratio (Rattus norvegicus [27]): 1
- Ratio (Rattus norvegicus [28]): 1.43
- Ratio (Rattus norvegicus [29]): 1.36
- Ratio (Rattus norvegicus [30]): 1.37
- Ratio (Rattus norvegicus [31]): 2.02
- Ratio (Rattus norvegicus [32]): 1.37
- Dose/g (Rattus norvegicus [33]): 0.05%
SMILES: CN(C)Cc1ccccc1Sc1cc(F)c(Cl)cc1N
- Dose/g [4]: 0.19%

— ChEMBL document CHEMBL1136006, “New PET imaging agent for the serotonin transporter: [(18)F]ACF (2-[(2-amino-4-chloro-5-fluorophenyl)thio]-N,N-dimethyl-benzenmethanamine)” (J Med Chem, 2002)
